Laboratory results as given in ChEMBL document CHEMBL4000179, “An Orally Active Bradykinin B1 Receptor Antagonist Engineered as a Bifunctional Chimera of Sunflower Trypsin Inhibitor” (J Med Chem, 2017).
pIC50, pKi: −log10 of the molar value. Activity calls are given as the source filed them. The calls are words filed in the database; no cut-off is given here. Where a SMILES comes first, the peptide text is derived from it. Bridges are numbered along the chain shown (N, C = ends).

Columns and labels:
[1] = Stability in pH 7 phosphate buffer at 0.1 mM at 100 degC after 6 hrs by HPLC-MS analysis; assay type: physicochemical; conditions: read-out: Stability
Outline: (§1)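 Peptides were boiled at 100 °C, exposed to hydrochloride solution, or incubated with proteases for up to 6 h. Integrity was determined by HPLC and MS.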

[2] = Stability of the compound assessed as trypsin (unknown origin)-mediated compound degradation at enzyme to peptide ratio of 1:50 after 6 hrs by HPLC-MS analysis; assay type: ADME; conditions: human; outline: as §1
Mus musculus [3] = experiment: Analgesic activity in ICR mouse assessed as increase in pain response latency at 1 mg/kg,ip measured after 10 mins by hot plate assay relative to control; assay type: functional
Outline: (§2)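 Mouse hot plate test with hind paw-licking as the nociceptive end point. Peptides were given i.p. or p.o. at several doses, with phosphate-buffered saline as the control. Response latency was compared with each animal's baseline latency and expressed as percent increment in response time.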

Mus musculus [4] = experiment: Analgesic activity in ICR mouse assessed as increase in pain response latency at 0.3 to 10 mg/kg administered through oral gavage 30 mins prior to test by hot plate assay relative to control; assay type: functional; outline: as §2
[5] = Stability of the compound assessed as pepsin (unknown origin)-mediated compound degradation at enzyme to peptide ratio of 1:50 after 6 hrs by HPLC-MS analysis; assay type: ADME; conditions: human; for Stability: 6 h; outline: as §1
Serum = experiment: Metabolic stability in human serum after 2 hrs by UPLC method; assay type: ADME, cell-free
Outline: (§3)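 Peptides were incubated in human serum for up to 6 h, sampled at time points, and the intact fraction was expressed relative to 0 h. Runs were in triplicate, reported as mean ± SD.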

HeLa = experiment: Cytotoxicity against human HeLa cells up to 40 uM after 24 hrs by PrestoBlue cell viability assay; assay type: cell-based
[6] = Stability in 0.2 M aqueous HCl after 6 hrs by HPLC-MS analysis; assay type: physicochemical; conditions: read-out: Stability; outline: as §1
Mus musculus [7] = experiment: Analgesic activity in ICR mouse assessed as increase in pain response latency at 0.03 to 1 mg/kg,ip measured after 10 mins by hot plate assay relative to control; assay type: functional, organism-based; outline: as §2
[8] = molecular target: T1, Serine protease 1 (Bos taurus) (UniProt P00760); experiment: Inhibition of bovine beta-trypsin up to 100 uM using BAPNA as substrate preincubated for 15 mins followed by substrate addition measured over 60 mins by spectrometric method
T1 sequence (whole entry): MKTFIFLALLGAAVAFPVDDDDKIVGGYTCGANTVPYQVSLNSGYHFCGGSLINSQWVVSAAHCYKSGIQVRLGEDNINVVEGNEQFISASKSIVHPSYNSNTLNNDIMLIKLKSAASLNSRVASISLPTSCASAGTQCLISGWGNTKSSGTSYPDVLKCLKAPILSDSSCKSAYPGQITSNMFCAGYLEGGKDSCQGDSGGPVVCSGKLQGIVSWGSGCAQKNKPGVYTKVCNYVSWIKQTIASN
Outline: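 Trypsin activity was measured at 37°C with the chromogenic substrate BAPNA (N-α-benzoyl-DL-arginine 4-nitroanilide), reading absorbance at 405 nm. […] Runs were in triplicate, reported as mean ± SD.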

[9] = Metabolic stability in human serum assessed as parent compound remaining after 6 hrs by UPLC method; assay type: ADME, cell-free; conditions: read-out: Stability; outline: as §3
B1 bradykinin receptor = molecular target: T2, B1 bradykinin receptor (Homo sapiens, UniProt P46663); experiment: Antagonist activity against bradykinin B1 receptor in human HeLa cells assessed as inhibition of Des-Arg9-BK-induced increase in intracellular Ca2+ level by Fluro-4 direct calcium dye based fluorescence assay; assay type: functional, cell-based
T2 sequence (P46663 whole entry): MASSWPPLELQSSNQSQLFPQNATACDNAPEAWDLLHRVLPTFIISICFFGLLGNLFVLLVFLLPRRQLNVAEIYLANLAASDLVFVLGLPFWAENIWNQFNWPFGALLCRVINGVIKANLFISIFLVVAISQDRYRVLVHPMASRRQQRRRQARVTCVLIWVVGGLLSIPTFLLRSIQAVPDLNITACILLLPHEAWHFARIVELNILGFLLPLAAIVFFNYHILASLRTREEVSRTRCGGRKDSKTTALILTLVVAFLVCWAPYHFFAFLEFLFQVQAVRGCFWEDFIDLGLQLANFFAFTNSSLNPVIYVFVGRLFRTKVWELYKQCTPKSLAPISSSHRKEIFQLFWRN
Outline: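 HeLa cells were pre-loaded with fluo-4 Direct dye and pretreated with peptide at 0 to 10 µM. B1 agonist des-Arg9-BK (100 nM) was then added to raise intracellular Ca2+, read as fluorescence change.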

[10] = Drug uptake in ICR mouse serum at 10 mg/kg, po after 4 hrs; assay type: ADME, organism-based; conditions: read-out: Drug uptake
Outline: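 Peptide was given orally at 10 mg/kg, and its serum concentration was measured 4 h later.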

Serine protease 1 = molecular target: T3, Serine protease 1 (Bos taurus, UniProt P00760); experiment: Inhibition of bovine beta-trypsin using BAPNA as substrate preincubated for 15 mins followed by substrate addition measured over 60 mins by Dixon plot analysis
T3 sequence (P00760 whole entry): T1 sequence (whole entry)

Mus musculus [11] = experiment: Analgesic activity in ICR mouse assessed as increase in pain response latency at 10 mg/kg administered through oral gavage 30 mins prior to test by hot plate assay relative to control; assay type: functional; outline: as §2

Row | SMILES | remaining at 6 h, 100 µM [1] [%] | Stability [2] | Activity (Mus musculus [3]) [%] | Activity (Mus musculus [4]) | metabolised at 6 h ([5]; pepsin, read-out: Drug degradation) [%] | Stability (Serum) | Activity (HeLa) | remaining at 6 h [6] [%] | Activity (Mus musculus [7]) | inhibition [8] | Stability [5] | remaining at 6 h [9] [%] | pIC50 (B1 bradykinin receptor) | concentration at 4 h [10] [µM] | pKi (Serine protease 1) | Activity (Mus musculus [11]) [%]
1 | CC(C)C[C@H](NC(=O)[C@@H]1CCCN1C(=O)[C@H](CO)NC(=O)[C@H](Cc1ccccc1)NC(=O)CNC(=O)[C@@H]1CCCN1C(=O)[C@@H]1CCCN1C(=O)[C@H](CCCN=C(N)N)NC(=O)[C@@H](N)CCCCN)C(=O)O | > 80 | Stable | 201 | <10% | > 50 | Unstable | Non-Toxic | > 80 | – | – | – | – | – | – | – | –
2 | CC[C@H](C)[C@@H]1NC(=O)[C@@H]2CCCN2C(=O)[C@@H]2CCCN2C(=O)[C@H]([C@@H](C)CC)NC(=O)[C@H](CO)NC(=O)[C@H](CCCCN)NC(=O)[C@H]([C@@H](C)O)NC(=O)[C@@H]2CSSC[C@H](NC1=O)C(=O)N[C@@H](Cc1ccccc1)C(=O)N1CCC[C@H]1C(=O)N[C@@H](CC(=O)O)C(=O)NCC(=O)N[C@@H](CCCNC(=N)N)C(=O)N2 | > 80 | – | – | inactive | – | – | Non-Toxic | > 80 | inactive | Active | – | – | – | – | – | –
3 | CC[C@H](C)[C@@H]1NC(=O)[C@@H]2CCCN2C(=O)[C@@H]2CCCN2C(=O)[C@H]([C@@H](C)CC)NC(=O)[C@H](CO)NC(=O)[C@H](CCCCN)NC(=O)[C@H]([C@@H](C)O)NC(=O)[C@@H](N)CSSC[C@@H](C(=O)N[C@@H](CCCCN)C(=O)N[C@@H](CCCNC(=N)N)C(=O)N2CCC[C@H]2C(=O)N2CCC[C@H]2C(=O)NCC(=O)N[C@@H](Cc2ccccc2)C(=O)N[C@@H](CO)C(=O)N2CCC[C@H]2C(=O)N[C@@H](CC(C)C)C(=O)O)NC1=O (H-CTKSIPPICKRPPGFSPL-OH; disulfide 1-9) | > 80 | Unstable | – | – | – | – | Non-Toxic | > 80 | – | Active | Unstable | – | – | – | – | –
4 | CC(C)C[C@@H]1NC(=O)[C@@H]2CCCN2C(=O)[C@H](CO)NC(=O)[C@H](Cc2ccccc2)NC(=O)CNC(=O)[C@@H]2CCCN2C(=O)[C@@H]2CCCN2C(=O)[C@H](CCCNC(=N)N)NC(=O)[C@H](CCCCN)NC(=O)[C@@H](NC(=O)[C@H](CCCNC(=N)N)NC(=O)CN)CSSC[C@@H](C(=O)N[C@@H](Cc2ccccc2)C(=O)N2CCC[C@H]2C(=O)N[C@@H](CC(=O)O)C(=O)O)NC1=O (H-GRCKRPPGFSPLCFPD-OH; disulfide 3-13) | > 80 | Unstable | – | – | – | – | Non-Toxic | > 80 | – | – | Unstable | – | – | – | – | –
5 | CC(C)C[C@@H]1NC(=O)[C@@H]2CCCN2C(=O)[C@H](CO)NC(=O)[C@H](Cc2ccccc2)NC(=O)CNC(=O)[C@@H]2CCCN2C(=O)[C@@H]2CCCN2C(=O)[C@H](CCCNC(=N)N)NC(=O)[C@H](CCCCN)NC(=O)[C@@H]2CSSC[C@H](NC1=O)C(=O)N[C@@H](Cc1ccccc1)C(=O)N1CCC[C@H]1C(=O)N[C@@H](CC(=O)O)C(=O)NCC(=O)N[C@@H](CCCNC(=N)N)C(=O)N2 (cyclo(CFPDGRCKRPPGFSPL); disulfide 1-7) | > 80 | Unstable | – | – | – | – | Non-Toxic | > 80 | – | inactive | Stable | > 90 | 5.39 | – | – | –
6 | CC[C@H](C)[C@@H]1NC(=O)[C@@H]2CCCN2C(=O)[C@@H]2CCCN2C(=O)[C@H]([C@@H](C)CC)NC(=O)[C@H](CO)NC(=O)[C@H](CCCCN)NC(=O)[C@H]([C@@H](C)O)NC(=O)[C@@H]2CSSC[C@H](NC1=O)C(=O)N[C@@H](CCCCN)C(=O)N[C@@H](CCCNC(=N)N)C(=O)N1CCC[C@H]1C(=O)N1CCC[C@H]1C(=O)NCC(=O)N[C@@H](Cc1ccccc1)C(=O)N[C@@H](CO)C(=O)N1CCC[C@H]1C(=O)N[C@@H](CC(C)C)C(=O)N2 (cyclo(CKRPPGFSPLCTKSIPPI); disulfide 1-11) | > 80 | Stable | 125 | – | – | – | Non-Toxic | > 80 | – | Active | Stable | > 90 | 5.70 | 11.5 | 8.29 | 71
